Results on 42 molecules are retold here after ChEMBL document CHEMBL1833916, “Synthesis and biological evaluation of 4-piperidinecarboxylate and 4-piperidinecyanide derivatives for T-type calcium channel blockers” (Bioorg Med Chem Lett, 2011).

The target in series [1] is T1, Voltage-dependent T-type calcium channel subunit alpha-1G (Homo sapiens, UniProt O43497). As to the kind of experiment: Inhibition of T-type calcium channel alpha1G expressed in human HEK293 cells assessed as KCl-induced depolarization at 10 uM after 60 mins by FDSS6000 assay. The class given is cell-based.
T1 sequence (O43497 whole entry): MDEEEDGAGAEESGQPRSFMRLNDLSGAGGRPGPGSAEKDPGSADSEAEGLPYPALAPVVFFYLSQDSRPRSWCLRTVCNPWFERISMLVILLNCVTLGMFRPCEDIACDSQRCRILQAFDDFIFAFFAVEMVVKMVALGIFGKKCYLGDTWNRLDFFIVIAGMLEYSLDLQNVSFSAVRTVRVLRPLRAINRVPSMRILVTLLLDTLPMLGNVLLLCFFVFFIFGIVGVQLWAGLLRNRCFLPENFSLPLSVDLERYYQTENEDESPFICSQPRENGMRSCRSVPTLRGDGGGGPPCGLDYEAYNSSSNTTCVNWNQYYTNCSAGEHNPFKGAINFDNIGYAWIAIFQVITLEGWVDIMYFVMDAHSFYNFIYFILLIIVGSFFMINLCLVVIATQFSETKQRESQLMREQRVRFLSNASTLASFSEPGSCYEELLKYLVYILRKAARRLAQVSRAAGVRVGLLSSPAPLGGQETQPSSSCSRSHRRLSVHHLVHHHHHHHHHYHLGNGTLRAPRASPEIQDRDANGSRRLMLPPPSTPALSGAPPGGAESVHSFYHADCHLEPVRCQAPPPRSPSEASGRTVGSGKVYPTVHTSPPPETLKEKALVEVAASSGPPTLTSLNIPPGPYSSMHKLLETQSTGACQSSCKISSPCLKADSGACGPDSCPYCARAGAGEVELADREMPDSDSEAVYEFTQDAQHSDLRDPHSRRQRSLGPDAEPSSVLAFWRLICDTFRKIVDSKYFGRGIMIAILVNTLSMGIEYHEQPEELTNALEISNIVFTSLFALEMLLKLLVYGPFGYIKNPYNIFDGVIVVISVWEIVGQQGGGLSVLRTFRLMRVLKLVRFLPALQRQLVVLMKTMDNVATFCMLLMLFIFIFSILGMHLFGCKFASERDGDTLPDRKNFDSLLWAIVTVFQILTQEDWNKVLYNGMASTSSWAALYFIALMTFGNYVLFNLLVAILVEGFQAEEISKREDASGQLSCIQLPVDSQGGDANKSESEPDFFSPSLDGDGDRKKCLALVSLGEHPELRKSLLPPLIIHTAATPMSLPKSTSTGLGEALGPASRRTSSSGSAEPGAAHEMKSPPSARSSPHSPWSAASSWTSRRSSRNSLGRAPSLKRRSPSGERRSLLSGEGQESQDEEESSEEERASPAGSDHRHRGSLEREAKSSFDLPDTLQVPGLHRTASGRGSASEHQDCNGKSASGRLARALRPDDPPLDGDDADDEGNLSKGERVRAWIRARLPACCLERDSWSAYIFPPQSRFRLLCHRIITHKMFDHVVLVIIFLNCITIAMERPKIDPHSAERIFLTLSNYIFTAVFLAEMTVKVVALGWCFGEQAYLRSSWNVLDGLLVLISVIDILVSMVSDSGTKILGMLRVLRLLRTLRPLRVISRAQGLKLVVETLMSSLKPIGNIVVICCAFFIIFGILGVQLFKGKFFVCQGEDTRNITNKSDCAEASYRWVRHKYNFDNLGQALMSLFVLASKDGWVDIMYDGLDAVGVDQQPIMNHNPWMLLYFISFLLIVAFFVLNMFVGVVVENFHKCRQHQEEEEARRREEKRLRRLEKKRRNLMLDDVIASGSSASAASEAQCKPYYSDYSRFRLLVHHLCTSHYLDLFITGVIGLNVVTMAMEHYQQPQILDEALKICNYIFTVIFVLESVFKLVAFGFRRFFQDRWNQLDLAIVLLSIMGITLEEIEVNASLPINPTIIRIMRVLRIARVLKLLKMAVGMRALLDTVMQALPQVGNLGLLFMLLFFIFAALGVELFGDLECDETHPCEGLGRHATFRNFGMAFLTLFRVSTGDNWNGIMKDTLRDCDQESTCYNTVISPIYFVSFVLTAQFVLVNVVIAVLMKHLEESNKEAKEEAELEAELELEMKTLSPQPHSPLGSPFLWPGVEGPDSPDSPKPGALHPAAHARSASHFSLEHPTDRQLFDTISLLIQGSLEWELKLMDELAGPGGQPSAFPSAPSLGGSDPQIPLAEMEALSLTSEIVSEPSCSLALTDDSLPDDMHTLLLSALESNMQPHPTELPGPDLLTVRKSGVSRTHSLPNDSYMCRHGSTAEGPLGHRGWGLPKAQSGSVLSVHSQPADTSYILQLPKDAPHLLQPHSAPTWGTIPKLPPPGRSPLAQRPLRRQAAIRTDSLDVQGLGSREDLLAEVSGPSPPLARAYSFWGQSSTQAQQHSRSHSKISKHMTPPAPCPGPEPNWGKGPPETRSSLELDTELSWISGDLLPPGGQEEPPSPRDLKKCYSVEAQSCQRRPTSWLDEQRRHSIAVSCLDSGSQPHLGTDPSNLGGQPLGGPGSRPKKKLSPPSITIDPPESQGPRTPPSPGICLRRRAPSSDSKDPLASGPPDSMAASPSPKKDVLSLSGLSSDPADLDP
Series [2] can be described thus: Metabolic stability in human hepatic microsomes at 1 uM after 60 mins by LC-MS/MS analysis. Format: ADME, Liver. As to conditions: 1 h. An outline of the steps:
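Human liver microsomes (0.5 mg/ml) with compound (1 μM) in 0.1 M potassium phosphate, pH 7.4, at 37 °C; started with β-NADPH (1.2 mM). Sampled at 0, 5, 15, 30 and 60 min, quenched with acetonitrile containing internal standard, analysed by LC–MS/MS. Reported as % parent remaining; mean of duplicate experiments.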

The test system of series [3] is Rattus norvegicus. As to the kind of experiment: Antiallodynic activity in rat spinal nerve ligation model of neuropathic pain assessed as suppression of mechanical allodynia at 100 mg/kg, po after 5 hrs. Format: functional, organism-based. Further details: dose 100 mg/kg. An outline of the steps: (§1)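 Rats with induced neuropathic pain, dosed orally at 100 mg/kg (n = 5 per group), with gabapentin 100 mg/kg po as reference. Mechanical and cold allodynia were followed over days after nerve injury and hours after dosing. Significance was tested by unpaired t-test (P < 0.05).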

Series [4] concerns Rattus norvegicus. As to the kind of experiment: Antiallodynic activity in rat spinal nerve ligation model of neuropathic pain assessed as inhibition of cold allodynia at 100 mg/kg, po after 5 hrs. The class given is functional, organism-based. Further details: dose 100 mg/kg. A digest of the protocol:
as §1

Series [5] deals with T1, Voltage-dependent T-type calcium channel subunit alpha-1G. As to the kind of experiment: Inhibition of T-type calcium channel alpha1G expressed in human HEK293 cells assessed as KCl-induced depolarization after 60 mins by FDSS6000 assay. The class given is cell-based.
In series [6] the target is Voltage-gated inwardly rectifying potassium channel KCNH2 (Homo sapiens, UniProt Q12809). In words: Inhibition of human ERG by patch clamp assay. (The patch-clamp technique gives a direct electrical read-out from membranes.)
Sequence of Voltage-gated inwardly rectifying potassium channel KCNH2 (Q12809 whole entry): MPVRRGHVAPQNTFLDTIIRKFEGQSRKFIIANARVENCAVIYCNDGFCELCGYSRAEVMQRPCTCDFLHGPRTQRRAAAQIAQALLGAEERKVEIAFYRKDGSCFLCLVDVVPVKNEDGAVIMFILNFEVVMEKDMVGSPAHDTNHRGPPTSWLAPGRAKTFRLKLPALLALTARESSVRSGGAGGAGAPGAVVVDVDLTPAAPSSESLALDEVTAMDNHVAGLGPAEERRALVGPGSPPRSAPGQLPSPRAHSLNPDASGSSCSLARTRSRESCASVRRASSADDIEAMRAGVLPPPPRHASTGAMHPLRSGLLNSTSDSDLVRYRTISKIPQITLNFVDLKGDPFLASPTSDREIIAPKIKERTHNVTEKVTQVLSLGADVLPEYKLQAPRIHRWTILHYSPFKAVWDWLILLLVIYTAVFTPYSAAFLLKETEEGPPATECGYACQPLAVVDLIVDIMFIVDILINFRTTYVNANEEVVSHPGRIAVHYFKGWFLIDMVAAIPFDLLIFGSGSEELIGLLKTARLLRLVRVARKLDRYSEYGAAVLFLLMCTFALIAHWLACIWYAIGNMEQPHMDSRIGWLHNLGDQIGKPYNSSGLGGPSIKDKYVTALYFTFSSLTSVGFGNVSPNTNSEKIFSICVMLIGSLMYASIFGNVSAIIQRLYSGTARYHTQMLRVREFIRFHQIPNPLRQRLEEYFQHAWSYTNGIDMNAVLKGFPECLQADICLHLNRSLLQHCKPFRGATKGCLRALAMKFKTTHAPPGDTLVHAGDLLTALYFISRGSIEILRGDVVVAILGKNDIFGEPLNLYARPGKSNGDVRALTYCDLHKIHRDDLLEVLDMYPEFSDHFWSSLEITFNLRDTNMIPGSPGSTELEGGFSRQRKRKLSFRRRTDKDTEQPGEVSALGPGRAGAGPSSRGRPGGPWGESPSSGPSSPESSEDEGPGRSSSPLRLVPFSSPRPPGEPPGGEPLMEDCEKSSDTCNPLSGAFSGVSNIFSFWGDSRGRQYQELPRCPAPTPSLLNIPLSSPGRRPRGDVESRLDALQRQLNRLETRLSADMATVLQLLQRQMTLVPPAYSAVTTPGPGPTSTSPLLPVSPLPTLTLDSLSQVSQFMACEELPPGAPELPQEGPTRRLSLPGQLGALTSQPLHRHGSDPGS

Activity calls are given as the source filed them. No cut-off for these calls is given here.

What is called inhibition is the drop in the measured response relative to a control, in per cent. One may read the IC50 as the concentration needed to halve the response being measured.

`COC(=O)C1(CNC(=O)c2cc(Cl)cc(Cl)c2)CCN(Cc2ccccc2C(F)(F)F)CC1`: the inhibition in series [1] was determined as 44.1%.

For `COc1cc(OC)cc(C(=O)NCC2(C(=O)O)CCN(Cc3ccc(C(F)(F)F)cc3)CC2)c1.Cl`, the Stability entry in series [2] is reported as “Stable”. In series [3], the result was Active. For the same molecule, the inhibition result in series [4] is “Active”. Moreover, the IC50 in series [5] was 7310 nM.

In the case of `COc1ccccc1CN1CCC(C#N)(CNC(=O)c2cc(CC(C)C)n(-c3ccccc3)n2)CC1`, in series [1], the inhibition was 50.9%.

As to `N#CC1(CNC(=O)c2cc(Cl)cc(Cl)c2)CCN(CCc2ccccc2)CC1`, the inhibition in series [1] came to 71.8%. In series [6], this molecule registered an IC50 of 360 nM.

With `CC(C)Cc1cc(C(=O)NCC2(C#N)CCN(Cc3cccc(C(F)(F)F)c3)CC2)nn1-c1ccccc1`, in series [1], the inhibition amounted to 15.8%.

For the molecule `CC1(C)Oc2ccccc2C=C1CN1CCC(C#N)(CNC(=O)c2cc(Cl)cc(Cl)c2)CC1`, the inhibition in series [1] is 13.6%.

Consider `COC(=O)C1(CNC(=O)c2cc(OC)cc(OC)c2)CCN(Cc2ccc(OC)cc2)CC1`, for which, in series [1], the inhibition amounted to 59%. The midpoint of inhibition in series [6], the IC50, lay at 480 nM.

On to `N#CC1(CNC(=O)c2cc(Cl)cc(Cl)c2)CCN(Cc2ccc(C(F)(F)F)cc2)CC1`, for which the inhibition in series [1] turned out to be 8.7%.

Regarding `COc1ccccc1CN1CCC(C#N)(CNC(=O)c2cc(Cl)cc(Cl)c2)CC1`, the inhibition in series [1] is 19.3%.

Consider `COc1cc(OC)cc(C(=O)NCC2(C#N)CCN(CC3=Cc4ccccc4OC3(C)C)CC2)c1`, for which the inhibition in series [1] worked out at 44.3%. The molecule also displayed an IC50 in series [6] of 4730 nM.

With `N#CC1(CNC(=O)c2cc(Cl)cc(Cl)c2)CCN(Cc2ccccc2C(F)(F)F)CC1`, the inhibition in series [1] was 9.99%.

`COc1cc(OC)cc(C(=O)NCC2(C#N)CCN(Cc3ccccc3OC)CC2)c1`: in series [1], the inhibition is 50.9%. In series [6], this molecule gave an IC50 of 920 nM.

As to `COC(=O)C1(CNC(=O)c2cc(Cl)cc(Cl)c2)CCN(Cc2cccc(OC)c2)CC1`, the inhibition in series [1] worked out at 73%. For the same molecule, the IC50 in series [6] came to 360 nM.

With `COC(=O)C1(CNC(=O)c2cc(OC)cc(OC)c2)CCN(Cc2cccc(C(F)(F)F)c2)CC1`, in series [2], the Stability entry is on record as “Unstable”. In addition, the inhibition in series [1] came out at 72%. The molecule also showed an IC50 in series [6] of 2800 nM.

With `COc1ccc(CN2CCC(C#N)(CNC(=O)c3cc(OC)cc(OC)c3)CC2)cc1`, the inhibition in series [1] came to 53%.

As to `NCC1(CC(=O)O)CCCCC1`, the result in series [3] was Active. Moreover, in series [4], the inhibition result was “Active”.

With `COc1ccc(CN2CCC(C#N)(CNC(=O)c3cc(CC(C)C)n(-c4ccccc4)n3)CC2)cc1`, in series [1], the inhibition is 53%.

Consider `COc1ccc(CN2CCC(C#N)(CNC(=O)c3cc(Cl)cc(Cl)c3)CC2)cc1`, for which, in series [1], the inhibition was found to be 16.1%.

Regarding `CC(C)Cc1cc(C(=O)NCC2(C#N)CCN(Cc3ccccc3C(F)(F)F)CC2)nn1-c1ccccc1`, the inhibition in series [1] turned out to be 45.4%. This molecule showed an IC50 in series [6] of 4760 nM.

As for `COC(=O)C1(CNC(=O)c2cc(Cl)cc(Cl)c2)CCN(Cc2ccc(C(F)(F)F)cc2)CC1`, the inhibition in series [1] turned out to be 43.3%. This molecule also showed an IC50 in series [6] of 290 nM.

In the case of `COC(=O)C1(CNC(=O)c2cc(Cl)cc(Cl)c2)CCN(CCc2ccccc2)CC1`, in series [1], the inhibition was 77.2%.

As to `COC(=O)C1(CNC(=O)c2cc(Cl)cc(Cl)c2)CCN(CC2=Cc3ccccc3OC2(C)C)CC1`, in series [1], the inhibition worked out at 33.9%. The molecule further returned an IC50 in series [6] of 13800 nM.

As to `CC(C)Cc1cc(C(=O)NCC2(C#N)CCN(CC3=Cc4ccccc4OC3(C)C)CC2)nn1-c1ccccc1`, in series [1], the inhibition was 44.3%. The molecule further returned an IC50 in series [6] of 4730 nM.

As to `COc1cc(OC)cc(C(=O)NCC2(C#N)CCN(Cc3cccc(C(F)(F)F)c3)CC2)c1`, the inhibition in series [1] came to 15.8%.

With `COc1cccc(CN2CCC(C#N)(CNC(=O)c3cc(CC(C)C)n(-c4ccccc4)n3)CC2)c1`, in series [1], the inhibition was 60.4%. Besides, the IC50 in series [6] came to 1500 nM.

As for `COC(=O)C1(CNC(=O)c2cc(OC)cc(OC)c2)CCN(CCc2ccccc2)CC1`, in series [1], the inhibition is 65%.

Take `CC(C)Cc1cc(C(=O)NCC2(C#N)CCN(Cc3ccc(C(F)(F)F)cc3)CC2)nn1-c1ccccc1`: the inhibition in series [1] was found to be 13.9%.

Regarding `CC(C)Cc1cc(C(=O)NCC2(C#N)CCN(CCc3ccccc3)CC2)nn1-c1ccccc1`, the inhibition in series [1] was determined as 61.9%.

With `COC(=O)C1(CNC(=O)c2cc(OC)cc(OC)c2)CCN(CC2=Cc3ccccc3OC2(C)C)CC1`, the inhibition in series [1] amounted to 58%.

For the molecule `COc1cccc(CN2CCC(C#N)(CNC(=O)c3cc(OC)cc(OC)c3)CC2)c1`, in series [1], the inhibition was found to be 60.4%.

Take `COC(=O)C1(CNC(=O)c2cc(OC)cc(OC)c2)CCN(Cc2ccc(C(F)(F)F)cc2)CC1`: the Stability entry in series [2] was “Unstable”. Further, the inhibition in series [1] is 64.3%. The IC50 in series [5] came out at 4180 nM.

For the molecule `N#CC1(CNC(=O)c2cc(Cl)cc(Cl)c2)CCN(Cc2cccc(C(F)(F)F)c2)CC1`, the inhibition in series [1] was 8.76%.

In the case of `COc1cc(OC)cc(C(=O)NCC2(C#N)CCN(Cc3ccccc3C(F)(F)F)CC2)c1`, in series [1], the inhibition was found to be 45.4%. For the same molecule, the IC50 in series [6] came out at 4760 nM.

For the molecule `COC(=O)C1(CNC(=O)c2cc(Cl)cc(Cl)c2)CCN(Cc2ccccc2OC)CC1`, the inhibition in series [1] turned out to be 68.5%. 160 nM corresponded to half-maximal inhibition in series [6] (IC50).

As for `COC(=O)C1(CNC(=O)c2cc(Cl)cc(Cl)c2)CCN(Cc2ccc(OC)cc2)CC1`, in series [1], the inhibition turned out to be 74.5%.

For `COC(=O)C1(CNC(=O)c2cc(OC)cc(OC)c2)CCN(Cc2cccc(OC)c2)CC1`, in series [1], the inhibition was determined as 56.2%. This molecule returned an IC50 in series [6] of 310 nM.

On to `COC(=O)C1(CNC(=O)c2cc(OC)cc(OC)c2)CCN(Cc2ccccc2OC)CC1`, for which the inhibition in series [1] was found to be 46.8%. In series [6], this molecule had an IC50 of 1900 nM.

Regarding `COc1cc(OC)cc(C(=O)NCC2(C#N)CCN(Cc3ccc(C(F)(F)F)cc3)CC2)c1`, the inhibition in series [1] was found to be 13.9%.

For the molecule `COc1cc(OC)cc(C(=O)NCC2(C#N)CCN(CCc3ccccc3)CC2)c1`, the Stability result in series [2] was “Unstable”. In addition, in series [1], the inhibition was determined as 61.9%. The molecule further returned an IC50 in series [6] of 1570 nM.

As to `COc1cccc(CN2CCC(C#N)(CNC(=O)c3cc(Cl)cc(Cl)c3)CC2)c1`, the inhibition in series [1] turned out to be 8.33%.

For the molecule `COC(=O)C1(CNC(=O)c2cc(Cl)cc(Cl)c2)CCN(Cc2cccc(C(F)(F)F)c2)CC1`, the inhibition in series [1] stood at 72%.

With `COC(=O)C1(CNC(=O)c2cc(OC)cc(OC)c2)CCN(Cc2ccccc2C(F)(F)F)CC1`, in series [2], the Stability entry is listed as “Unstable”. Also, in series [1], the inhibition was determined as 63.6%. Moreover, it took 4980 nM to reach half-maximal inhibition in series [6] (IC50).
